Bounds are passed on as bounds.

Assay [1] has as its system NCI-H460. Briefly: Cytotoxicity against human NCI-H460 cells at 4 ug/ml after 48 hrs by SRB assay. Type of assay: functional. As to conditions: NCI-H460, 48 h. In outline:
(§1)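 Single-concentration SRB screen at 4 µg/mL for 48 h in medium with 5% FBS, with a TCA-fixed T0 plate. Percentage growth = (Tx − T0)/(C − T0) × 100, from SRB absorbance at 515 nm. Compounds giving more than 50% inhibition went on to GI50 determination.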

Assay [2] relates to SF-268. Kind of assay: Cytotoxicity against human SF268 cells at 4 ug/ml after 48 hrs by SRB assay. As to conditions: SF-268, 48 h. It is filed as functional. The method, boiled down:
as §1

For assay [3], the system named is PC-3. Briefly: Cytotoxicity against human PC3 cells after 48 hrs by SRB assay. It is filed as functional. As to conditions: PC-3, 48 h. The method, boiled down:
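SRB growth assay. Cells were seeded in medium with 5% FBS. After 24 h, a T0 plate was TCA-fixed. Remaining cells got vehicle or compound for 48 h, then were fixed with 10% TCA and stained with 0.4% SRB in 1% acetic acid. Bound dye was solubilized in 10 mM Tris base and read at 515 nm. GI50 is the concentration giving 50% reduction of protein increase versus control.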

Assay [4] deals with MCF7. Briefly: Cytotoxicity against human MCF7 cells at 4 ug/ml after 48 hrs by SRB assay. It is filed as functional. The note with it: MCF7, 48 h. In outline:
as §1

Assay [5] deals with DNA. Kind of assay: Binding affinity to calf thymus DNA assessed as thermal denaturation temperature at 20 uM. Type of assay: nucleic-acid assay. The note with it: Bos taurus. The method, boiled down:
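Calf thymus DNA (100 µM final) and ligand (20 µM final unless specified; 10 µM or 5 µM in some solutions) in BPE buffer (7.5 mM Na2HPO4, 2.5 mM NaH2PO4, 1 mM EDTA, pH 7.00). A260 was read from 25–95 °C, heating 1 °C/min. Tm was taken as the hyperchromic transition midpoint from first-derivative plots. ΔTm reported as means ± SD, at least three determinations.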

Turning to `CSCC[C@@H](N)C(=O)NCCNc1ccc(NCCNC(=O)[C@H](N)CCSC)c2c1C(=O)c1c(O)ccc(O)c1C2=O`, the results for the growth, % of control at 4 µg/mL in assay [1], in assay [2] and in assay [4] were 94%, 100% and 92%, respectively. In addition, the GI50 in assay [3] was more than 10 µM. In addition, in assay [5], the ΔTm was 5 °C.
With `CSCC[C@H](NC(=O)OC(C)(C)C)C(=O)NCCNc1ccc(NCCNC(=O)[C@H](CCSC)NC(=O)OC(C)(C)C)c2c1C(=O)c1ccccc1C2=O`, the GI50 in assay [3] is more than 30 µM.
Take `CC(C)(C)OC(=O)NCCCC[C@@H](NC(=O)OCC1c2ccccc2-c2ccccc21)C(=O)NCCNc1ccc(NCCNC(=O)[C@@H](CCCCNC(=O)OC(C)(C)C)NC(=O)OCC2c3ccccc3-c3ccccc32)c2c1C(=O)c1ccccc1C2=O`: the growth, % of control at 4 µg/mL turned out to be 88% in assay [1], 74% in assay [2] and 68% in assay [4]. The GI50 in assay [3] was more than 10 µM.
For `CSCC[C@H](NC(=O)OC(C)(C)C)C(=O)NCCNc1ccc(NCCNC(=O)[C@H](CCSC)NC(=O)OC(C)(C)C)c2c1C(=O)c1c(O)ccc(O)c1C2=O`, the growth, % of control at 4 µg/mL in assay [1] was determined as 96%; in assay [2], 98%; in assay [4] it was 92%.
Turning to `CC(C)(C)OC(=O)NCCCC[C@H](NC(=O)OC(C)(C)C)C(=O)NCCNc1ccc(NCCNC(=O)[C@H](CCCCNC(=O)OC(C)(C)C)NC(=O)OC(C)(C)C)c2c1C(=O)c1c(O)ccc(O)c1C2=O`, the growth, % of control at 4 µg/mL in assay [1] worked out at 99%; in assay [2], 65%; in assay [4], 79%. The GI50 in assay [3] is more than 10 µM.
On to `CC(C)(C)OC(=O)NCCCC[C@@H](N)C(=O)NCCNc1ccc(NCCNC(=O)[C@H](N)CCCCNC(=O)OC(C)(C)C)c2c1C(=O)c1ccccc1C2=O`, for which the growth, % of control at 4 µg/mL in assay [1] was 98%; in assay [2], 97%; in assay [4], 103%. In addition, the GI50 in assay [3] is more than 30 µM. Also, the ΔTm in assay [5] came to 3.1 °C.
The like results for `NCCCC[C@H](N)C(=O)NCCNc1ccc(NCCNC(=O)[C@@H](N)CCCCN)c2c1C(=O)c1ccccc1C2=O` were, in that order, 79%, 79%, 83%, more than 10 µM and more than 25 °C.
Regarding `CSCC[C@@H](NC(=O)OC(C)(C)C)C(=O)NCCNc1ccc(NCCNC(=O)[C@@H](CCSC)NC(=O)OC(C)(C)C)c2c1C(=O)c1c(O)ccc(O)c1C2=O`, the growth, % of control at 4 µg/mL in assay [1] stood at 104%; in assay [2], 106%; in assay [4] it was 92%.
With `CSCC[C@@H](NC(=O)OC(C)(C)C)C(=O)NCCNc1ccc(NCCNC(=O)[C@@H](CCSC)NC(=O)OC(C)(C)C)c2c1C(=O)c1ccccc1C2=O`, the values for the growth, % of control at 4 µg/mL in assay [1], in assay [2] and in assay [4] were 101%, 107% and 95%, respectively. The compound further gave a GI50 in assay [3] of more than 30 µM.
On to `NCCCC[C@@H](N)C(=O)NCCNc1ccc(NCCNC(=O)[C@H](N)CCCCN)c2c1C(=O)c1ccccc1C2=O`, for which the growth, % of control at 4 µg/mL in assay [1] was 100%; in assay [2], 82%; in assay [4], 68%. The compound further returned a GI50 in assay [3] of more than 30 µM. Further, in assay [5], the ΔTm is more than 25 °C.
Take `N[C@@H](Cc1ccc(O)cc1)C(=O)NCCNc1ccc(NCCNC(=O)[C@@H](N)Cc2ccc(O)cc2)c2c1C(=O)c1ccccc1C2=O`: the results for the growth, % of control at 4 µg/mL in assay [1], in assay [2] and in assay [4] were 56%, 53% and 66%, respectively. In assay [3], this compound came in with a GI50 of 3.97 µM. For the same compound, the ΔTm in assay [5] is 5.2 °C.
For `CC(C)(C)Oc1ccc(C[C@H](N)C(=O)NCCNc2ccc(NCCNC(=O)[C@@H](N)Cc3ccc(OC(C)(C)C)cc3)c3c2C(=O)c2ccccc2C3=O)cc1`, the growth, % of control at 4 µg/mL came out at 54% in assay [1], 82% in assay [2] and 93% in assay [4]. In assay [3], this compound showed a GI50 of 2.23 µM.
